# In publication PMC3364105 (Nature Biotechnology, 2011):
# Legend:
# Type in all cases: in vivo
# sciatic nerve = assay: Cy5-NP41 nerve labeling and localization in thy1-YFP transgenic mice; conditions: for nerve-to-muscle contrast / nerve labeling: injected into thy1-YFP transgenic mice
# peripheral nerves = conditions: FAM-labeled peptide, intravenous, living mice; for background binding to surrounding nonneural tissue: 2–4 h after injection
# In short: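 Peptides were made as fluorescein-5(6)-carbonyl (FAM) conjugates on a C-terminal lysinamide. The control was a same-format peptide with the shared amino acids in random order. Each was given intravenously to living mice, and FAM fluorescence contrast between peripheral nerve and muscle was evaluated 2–4 h post-injection.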
# [1] = Behavior, activity, weight and morbidity after injection; conditions: mice, injections of 75–300 nmoles
# [2] = Biodistribution and urine metabolites after systemic administration; conditions: mice
# In short: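 Mice received 150 nmoles FAM- or Cy5-labeled test peptide intravenously. Organs were harvested and fluorescence uptake was evaluated. Urine was analysed by MALDI mass spectrometry to identify the major fluorescently labeled species. The control was an all-D-amino-acid FAM-labeled peptide.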
compound,measurement,setting,value
"CCN1/C(=C/C=C/C=C/C2=[N+](CCCCCC(=O)O)c3ccc(S(=O)(=O)O)cc3C2(C)C)C(C)(C)c2cc(S(=O)(=O)[O-])ccc21 [unconjugated Cy5, reference compound]",nerve-to-muscle contrast / nerve labeling,sciatic nerve,No nerve-to-muscle contrast was detected
AHHNSWKAKHHS [NP38],background binding to surrounding nonneural tissue,peripheral nerves,high-background binding to the surrounding nonneural tissue
NTQTLAKAPEHT [NP41],nerve-to-muscle contrast,peripheral nerves; evaluated 2–4 h after injection,best nerve to nonnerve contrast
TYTDWLNFWAWP [NP39],background binding to surrounding nonneural tissue,peripheral nerves,high-background binding to the surrounding nonneural tissue
acetyl-SHSNTQTLAKAPEHTGC-(Cy5)-amide [Cy5-NP41],localization within nerve,sciatic nerve; 3–5 µm cryosections of nerves from thy1-YFP animals,"localized to the epineurium of the nerves with some labeling of the perineurium and endoneurium, but did not colocalize with either myelin or axons"
same,nerve-to-muscle contrast / nerve labeling,sciatic nerve,precisely labeled nerves that expressed YFP
same,change in behavior or activity,[1],no change in behavior or activity
same,biodistribution of fluorescence,"[2]; intravenous, 150 nmoles, harvested organs",majority of the fluorescence accumulated in the kidney and was excreted into the urine
same,state of peptide recovered in urine,"[2]; urine, liquid chromatography–electrospray mass spectrometry / MALDI-MS",efficiently metabolized
same,major fluorescently labeled species in urine,"[2]; urine, matrix-assisted laser desorption/ionization mass spectrometry",cysteinamide-Cy5
